# Measured values gathered from unrelated publications.
# Each line is one published result; the experiments were not run side by side.
# CELA1: Chymotrypsin-like elastase family member 1 (CELA1, Sus scrofa, UniProt P00772)
# PIK3CA: Phosphatidylinositol 4,5-bisphosphate 3-kinase catalytic subunit alpha isoform (PIK3CA, Homo sapiens, UniProt P42336)
# MAP2K1: Dual specificity mitogen-activated protein kinase kinase 1 (MAP2K1, Homo sapiens, UniProt Q02750)
# PIKFYVE: 1-phosphatidylinositol 3-phosphate 5-kinase (PIKFYVE, Homo sapiens, UniProt Q9Y2I7)
# PDE9A: High affinity cGMP-specific 3',5'-cyclic phosphodiesterase 9A (PDE9A, Homo sapiens, UniProt O76083)
# PARP11: Protein mono-ADP-ribosyltransferase PARP11 (PARP11, Homo sapiens, UniProt Q9NR21)
# AVPR1A: Vasopressin V1a receptor (AVPR1A, Homo sapiens, UniProt P37288)
Compound,target,assay,system,setting,IC50 [nM]
Cc1ccc(C(C)C)cc1NC(=O)COC(=O)/C=C/c1ccccc1O,CELA1,"enzyme activity, inhibitor, absorbance",,,13300
O=C(Nc1c[nH]nc1C(=O)NC1CCNCC1)c1cc(F)cc(F)c1,"Cyclin-dependent kinase 16 (CDK16, Homo sapiens, UniProt Q00536)","target engagement in cells, BRET",,,1900
COc1ccc(S(=O)(=O)ON=C2C=C(C)C(=O)C(C)=C2)cc1,"Histone acetyltransferase KAT6B (Homo sapiens, UniProt Q8WYB5)","enzyme activity, inhibitor, radiometric",,,> 100000
CN1CCN(c2ccc(Nc3ncc4cc(C#N)c(=O)n(C5CCCC5)c4n3)cc2)CC1,"Activin receptor type-1-like (ACVRL1, Homo sapiens, UniProt P37023)","enzyme activity, inhibitor",,,449
CC(C)C[C@H](NC(=O)[C@H](C)NC(=O)[C@H](CCCCN)NC(=O)[C@H](CCCCN)NC(=O)[C@@H](N)CCCCN)C(=O)N[C@@H](CC(N)=O)C(=O)N[C@@H](CCCNC(=N)N)C(=O)N[C@@H](CCC(N)=O)C(=O)N[C@@H](CC(C)C)C(=O)NCC(=O)N[C@H](C(=O)N[C@@H](C)C(=O)N[C@@H](C)C(N)=O)C(C)C,"MAP kinase-activated protein kinase 2 (MAPKAPK2, Homo sapiens, UniProt P49137)","enzyme activity, inhibitor, radiometric",,,31000
CCOc1ccc(/C=C2\SC(=S)NC2=O)cc1,PIK3CA,"enzyme activity, inhibitor, radiometric",,,5400
NC(=O)NCCC[C@@H](NS(=O)(=O)c1ccc(OCc2cc(Br)cc(Br)c2)cc1)C(=O)NO,"Disintegrin and metalloproteinase domain-containing protein 17 (ADAM17, Homo sapiens, UniProt P78536)","enzyme activity, inhibitor, fluorescence",,,1.9
CC(C)(C)n1nc(-c2ccc3nc(OC4CC4)ccc3c2)c(C(N)=O)c1N,MAP2K1,cell-free assay,,,2380
C[C@@H]1O[C@@H](OC[C@H]2O[C@@H](Oc3c(-c4ccc(O)cc4)oc4cc(O)cc(O)c4c3=O)[C@H](O[C@@H]3O[C@H](CO)[C@@H](O)[C@H](O)[C@H]3O)[C@@H](O)[C@@H]2O)[C@H](O)[C@H](O)[C@H]1O,"Prostaglandin G/H synthase 2 (PTGS2, Ovis aries, UniProt P79208)","enzyme activity, inhibitor, absorbance",,,45200
CCOC(F)(F)c1nnc2cnc(-c3cnc(OCC(F)(F)F)c(F)c3)cn12,"Sodium channel protein type 2 subunit alpha (Scn2a, Rattus norvegicus, UniProt P04775)","ion current, inhibitor, patch clamp",,,179
CC(C)(C#Cc1ccc2[nH]c3c(c2c1)-c1nc(N)ncc1CCC3)NS(C)(=O)=O,PIKFYVE,"target engagement in cells, BRET",,,1600
C/C=C1\NC(=O)[C@H](C)NC(=O)[C@@H](NC(=O)[C@@H](Cc2ccc(O)cc2)NC(=O)[C@@H](NC(=O)/C(C)=C/C)C(C)C)[C@@H](C)OC(=O)[C@H](CCc2ccc(O)cc2)NC(=O)[C@@H](CCC(=O)O)NC1=O,CELA1,"enzyme activity, inhibitor, absorbance",,,2140
Cn1cc(C2=C(c3coc4ccccc34)C(=O)NC2=O)c2cc(Br)ccc21,PIK3CA,"enzyme activity, inhibitor",,,870
O=C1NC(=S)S/C1=C\c1ccccc1[N+](=O)[O-],PIK3CA,"enzyme activity, inhibitor, radiometric",,,> 100000
COCC1CCCc2c1[nH]c(=O)c(C#N)c2-c1ccc(C)cc1 (stereo not shown),PDE9A,"enzyme activity, inhibitor, radiometric",,,400
O=C1NC(=S)S/C1=C\c1cc(Br)cc(Br)c1,PIK3CA,"enzyme activity, inhibitor, radiometric",,,> 100000
CC1=C(C#N)[C@@H](c2ccc(C#N)cc2S(C)(=O)=O)N(C)C(=O)N1c1cccc(C(F)(F)F)c1,CELA1,"enzyme activity, inhibitor",,,> 30000
NC(=O)c1ccc[n+]([C@@H]2O[C@H](COP(=O)([O-])OP(=O)(O)OC[C@H]3O[C@@H](n4cnc5c(N)ncnc54)[C@H](O)[C@@H]3O)[C@@H](O)[C@H]2O)c1,PARP11,"enzyme activity, inhibitor",,,116000
CCCCN1/C(=C/C=C/c2sc3ccc(Br)cc3[n+]2CCCC)Sc2ccc(Br)cc21,"Protein arginine N-methyltransferase 8 (PRMT8, Homo sapiens, UniProt Q9NR22)","enzyme activity, inhibitor, radiometric",,,3530
COC(C)(C)C#Cc1ccc2[nH]c3c(c2c1)-c1nc(N)ncc1CCC3,PIKFYVE,"enzyme activity, inhibitor, ADP detection",,,6.2
COc1cc(O)c(/C=C2\SC(=S)NC2=O)c(OC)c1,PIK3CA,"enzyme activity, inhibitor, radiometric",,,11000
O=C(NCc1ccc(N2CCOCC2)cc1)c1cnc2c(SSc3cccc4cc(C(=O)NCc5ccc(N6CCOCC6)cc5)cnc34)cccc2c1,"STAM-binding protein (STAMBP, Homo sapiens, UniProt O95630)","enzyme activity, inhibitor, FRET",,,900
COc1cc(C[C@H]2C(=O)OC[C@@H]2Cc2ccc(OC)c(OC)c2)ccc1O,PDE9A,"enzyme activity, inhibitor",,,> 20000
O=[N+]([O-])c1ccc(N2CCN(S(=O)(=O)c3ccc(F)cc3)CC2)cc1NCc1cccnc1,"ATP-sensitive inward rectifier potassium channel 1 (Homo sapiens, UniProt P48048)","ion flux, inhibitor",,,1900
NCCCC[C@H](NC(=O)[C@@H]1CCCN1C(=O)[C@@H]1CSSC[C@H](NC(=O)CNC(=O)CNC(=O)CN)C(=O)N[C@@H](Cc2ccc(O)cc2)C(=O)N[C@@H](Cc2ccccc2)C(=O)N[C@@H](CCC(N)=O)C(=O)N[C@@H](CC(N)=O)C(=O)N1)C(=O)NCC(N)=O,AVPR1A,"ligand displacement, radioligand",,cell membranes,1700
CC(C)(C)c1c(O)ccc(/C=C2\SC(=S)NC2=O)c1C(C)(C)C,PIK3CA,"enzyme activity, inhibitor, radiometric",,,30000
CN(C)CC#Cc1ccc2[nH]c3c(c2c1)-c1nc(N)ncc1CCC3,MAP2K1,"enzyme activity, inhibitor, radiometric",,,> 10000
CSc1ccc(/C=C2/C(C)=C(CC(=O)O)c3cc(F)ccc32)cc1,PDE9A,"enzyme activity, inhibitor",,,> 100000
C[C@H](CS)C(=O)N1CCC[C@H]1C(=O)O,"Beta-lactamase L1 (Stenotrophomonas maltophilia, UniProt P52700)","enzyme activity, inhibitor",,,73700
O=C1NC(=S)S/C1=C\c1ccc(C(=O)O)cc1,PIK3CA,"enzyme activity, inhibitor, radiometric",,,> 100000
Cc1ccc(C(=O)Nc2ccc(Oc3cc4cnn(C)c4cc3-c3cn[nH]c3)c(F)c2)c(=O)n1-c1ccc(F)cc1,"Vascular endothelial growth factor receptor 2 (KDR, Homo sapiens, UniProt P35968)","enzyme activity, inhibitor, radiometric",,,53
CC1(C)CC(=O)c2cc(-c3nc(-c4ccc(Cl)cc4)cs3)c(=O)n(-c3ccccc3C(F)(F)F)c2C1,"Isocitrate dehydrogenase [NADP] cytoplasmic (IDH1, Homo sapiens, UniProt O75874, R132C)","enzyme activity, inhibitor",,,200
NC(=O)[C@H](CCCN=C(N)CF)NC(=O)c1ccccc1,"Protein-arginine deiminase type-1 (PADI1, Homo sapiens, UniProt Q9ULC6)","enzyme activity, inhibitor",,,29500
NC(=O)c1ccc(Oc2ccc(C(N)=O)cc2)cc1,PARP11,"enzyme activity, inhibitor",,,930
C[C@@H]1COCCN1c1nc(-c2cnc(N)nc2C(F)F)nc(N2CCOCC2)n1,PIK3CA,"ligand displacement, TR-FRET",,,26.1
COc1cc(O)c(CC=C(C)C)c2c1C(=O)CC(c1ccc(O)cc1)O2 (stereo not shown),"Cytochrome P450 1A1 (CYP1A1, Homo sapiens, UniProt P04798)","enzyme activity, inhibitor, fluorescence",,"15 min, pH 7.4",1600
CNC(=O)c1cc2c(Oc3ccc(NC(=O)C4(C(=O)Nc5ccc(F)cc5)CC4)cc3)ccnc2cc1OC,"Protein-tyrosine kinase 6 (PTK6, Homo sapiens, UniProt Q13882)","enzyme activity, inhibitor, radiometric",,,25
COc1ccc([N+](=O)[O-])cc1/C=C1\SC(=S)NC1=O,PIK3CA,"enzyme activity, inhibitor, radiometric",,,28000
Cc1cccc(Nc2ccccc2C(=O)O)c1C,"UDP-glucuronosyltransferase 1A9 (UGT1A9, Homo sapiens, UniProt O60656)","enzyme activity, inhibitor","human, liver microsomes",,8900
O=C1NC(=S)S/C1=C\c1ccc(-c2ccccn2)cc1,PIK3CA,"enzyme activity, inhibitor, radiometric",,,> 100000
O=C(O)CCc1ccc(O)c(CN(CCN(CC(=O)O)Cc2cc(CCC(=O)NCCCCCC(=O)NCCCC[C@H](NC(=O)N[C@@H](CCC(=O)O)C(=O)O)C(=O)O)ccc2O)CC(=O)O)c1,"Glutamate carboxypeptidase 2 (FOLH1, Homo sapiens, UniProt Q04609)","ligand displacement, radioligand",,,24.3
Cc1ccc(C(C)C)cc1NC(=O)COC(=O)/C=C/c1ccccc1,CELA1,"enzyme activity, inhibitor, absorbance",,,5010
CC(C)(O)CC#Cc1ccc2[nH]c3c(c2c1)-c1nc(N)ncc1CCC3,PIKFYVE,"target engagement in cells, BRET",,,290
Cc1ccc(C(C)C)cc1NC(=O)COC(=O)/C=C/c1ccc(Cl)cc1,CELA1,"enzyme activity, inhibitor, absorbance",,,35800
CC(C)C[C@H](CC(=O)NO)C(=O)N[C@@H](Cc1ccccc1)C(=O)NCCN1CCOCC1,"Collagenase 3 (Rattus norvegicus, UniProt P23097)","enzyme activity, inhibitor, absorbance",,,15
Cc1ccc(C(C)C)cc1NC(=O)COC(=O)c1cc(O)cc(O)c1,CELA1,"enzyme activity, inhibitor, absorbance",,,33700
CC(=O)NC(C)(C)C#Cc1ccc2[nH]c3c(c2c1)-c1nc(N)ncc1CCC3,PIKFYVE,"target engagement in cells, BRET",,,> 10000
Cc1ccc(C(C)C)cc1NC(=O)COC(=O)c1ccc(O)cc1,CELA1,"enzyme activity, inhibitor, absorbance",,,81900
CCn1c(-c2nc3cc(C(=O)N4CCC[C@@H](N)C4)cc(OC)c3n2C)cc2cccnc21,AVPR1A,"calcium signal, antagonist, fluorescence",,,> 50100
